An excerpt weighted towards active compounds, which were near 1.5% of everything screened.
APJ antagonist – APJ receptor antagonism; P35414; CHO-K1 APJ beta-arrestin complementation, luminescence; inhibition, % at 20 µM; 330,000 compounds, 0.32% hits; AID 2521;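 active = inhibition above about 40% at 20 µM, limit read from the data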;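 also: cells challenged with 10 nM apelin-13 agonist together with compound; plate controls were apelin-13 plus DMSO wells for no effect and DMSO wells lacking apelin-13 for full effect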
APJ ag – agonists of human APJ apelin receptor; AID 2520; CHO-K1 APJ PathHunter beta-arrestin, luminescence; 0% DMSO wells, 100% apelin; 330,000 compounds, 0.11% hits; activation, % at 20 µM;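 active = activation more than six SD over the plate average, tested at 20 µM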;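 also: 0% = DMSO alone and 100% = apelin-13 at 10 nM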
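Material: engineered CHO-K1 APJ arrestin reporter cells; amount: 1000 CHO-K1 reporter cells seeded per well; incubation: compound stimulation 90 min at 25 °C, detection 60 min; signal: luminescent beta-gal fragment complementation, chemiluminescent substrate; read-out basis: APJ agonist activity; controls: DMSO-only wells as negative, 10 nM Apelin-13 as positive control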
EBI2 block – EBI2 (human) antagonism; P32249; EBI2 beta-arrestin recruitment, luminescence, 7a,25-OHC stimulated; inhibition, % at 5 µM; 360,000 compounds, 0.81% hits; AID 651636; in the data active = inhibition above about 38%;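 also: enzyme fragment complementation signal reports receptor beta-arrestin coupling in cells; 0% = agonist plus DMSO wells and 100% = wells without agonist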
CXCR6 inh – inhibitors of human CXCR6 receptor | O00574 | CHO-K1 PathHunter CXCR6 beta-arrestin, luminescence | inhibition, % at 20 µM | 360,000 compounds, 0.36% hits | AID 602244; in the data active = inhibition above about 34%, passing the limit was not always enough;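 also: antagonist mode with CXCL16 agonist at 10 nM final; 0% = 10 nM CXCL16 with DMSO and 100% = unstimulated wells without agonist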
Target sequence (O00574 whole entry, looked up): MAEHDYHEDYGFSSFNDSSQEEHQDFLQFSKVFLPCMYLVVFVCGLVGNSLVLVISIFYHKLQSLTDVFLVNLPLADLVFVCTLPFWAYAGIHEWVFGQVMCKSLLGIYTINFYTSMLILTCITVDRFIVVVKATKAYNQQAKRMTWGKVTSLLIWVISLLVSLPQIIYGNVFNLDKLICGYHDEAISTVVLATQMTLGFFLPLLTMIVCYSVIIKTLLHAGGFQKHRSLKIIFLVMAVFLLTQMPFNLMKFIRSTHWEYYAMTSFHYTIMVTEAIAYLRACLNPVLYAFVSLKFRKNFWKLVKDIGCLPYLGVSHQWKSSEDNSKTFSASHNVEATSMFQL
CCR6 antag – blocks CCL20-driven beta-arrestin recruitment at human CCR6 | P51684 | 340,000 compounds, 0.49% hits | CHO-K1 CCR6 PathHunter beta-arrestin, luminescence, CCL20-stimulated | inhibition, % at 20 µM;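 active = compounds whose inhibition of the agonist-driven luminescence signal at 20 µM reaches about 50%, limit read from the data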;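 also: cells stimulated with CCL20 at 14 nM final; plate controls were DMSO with CCL20 for no effect and DMSO without agonist for full effect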
APJ antag conf – APJ receptor antagonism confirmation | shares compounds with APJ antagonist | 950 compounds, 66% hits | AID 2766 | inhibition, % at 20 µM | APJ beta-arrestin recruitment, luminescence, antagonist mode; in the data active = inhibition above about 50%
Active calls of the source: *; . = not tested or not shown.

SMILES | APJ antagonist | APJ ag | EBI2 block | CXCR6 inh | CCR6 antag | APJ antag conf
CCOC(=O)c1c(NC(=O)c2ccco2)n(C2CCCCC2)c2nc3ccccc3nc12 | 57.7* | -19.0 | 18.8 | 22.9 | 42.1 | 9.4
O=C(NCC(F)(F)F)c1cc2c(c(-c3cccc(-c4ccccc4F)c3)n1)[C@@H](CCO)N(C(=O)CC1CC1)C2 | . | . | 14.4 | 12.1 | . | .
C/C=C/c1cccc(-c2nc(C(=O)N3CCOCC3)cc3c2[C@H](CCO)N(C(=O)NC(C)C)C3)c1 | . | . | -3.9 | 0.5 | . | .
CC1CCCCN1C(=O)CSc1nc2cc3c(cc2c(=O)n1Cc1ccc2c(c1)OCO2)OCO3 (stereo not given) | 54.9* | -1.3 | 18.7 | 10.2 | 3.0 | 57.3*
Nc1ccn([C@@H]2O[C@H](C(=O)NCC(F)(F)F)[C@@H](O)[C@H]2O)c(=O)n1 | . | . | -2.4 | -2.7 | . | .
COc1ccccc1CCC(=O)NNC(=O)Cn1nc(C)cc1C | . | . | -4.6 | -1.4 | . | .
CCOC(=O)c1cnc2c(cnn2C)c1NCCC(O)C(F)(F)F (stereo not given) | 48.0* | -0.1 | -5.8 | 4.1 | 9.5 | 33.2
Cc1c(NS(=O)(=O)c2ccc(Cl)c(C(=O)OCC(=O)NCc3ccco3)c2)c(=O)n(-c2ccccc2)n1C | 48.7* | -0.4 | -5.2 | -2.0 | -2.6 | 3.9
CC(=O)c1cccc(Nc2nc(-c3cccnc3)cs2)c1 | -10.3 | 0.3 | 20.1 | -1.1 | 2.4 | .
CC1(C(=O)NCc2ccccc2)CSCC(=O)N1Cc1cccc(F)c1 (stereo not given) | . | . | 0.2 | . | . | .
CC(=O)OCCNc1cc(SC(C)C)c2nonc2c1[N+](=O)[O-] | 5.0 | -3.3 | 9.4 | 10.1 | 18.0 | .
CC[N+](CC)(CC#Cc1ccccc1)CC(=O)c1ccc(Cl)cc1 | 77.3* | -4.2 | 0.0 | 23.2 | 68.8* | 22.4
COc1cc(/C=C2\SC(c3ccc(C)cc3)=NC2=O)ccc1O | 57.6* | -11.9 | 16.9 | 57.2* | 75.0* | 102.4*
COc1ccc(C(c2nnnn2C2CCCC2)N2CCC(C)CC2)c(OC)c1 (stereo not given) | 17.2 | -5.2 | 1.7 | 4.2 | 2.7 | .
COc1ccc(N2C(=O)CC(Cc3ccccc3)C2=O)cc1 (stereo not given) | -11.9 | -1.9 | -8.2 | -2.9 | 3.3 | .
CSc1cccc(N=C2C(=O)Nc3ccccc32)c1 | 44.9* | -10.0 | -0.8 | 33.8 | 54.4* | 110.5*
C/C(CCc1ccccc1)=N\NC(=S)NCCc1ccccc1 | 5.9 | -3.4 | 28.8 | 26.1 | 39.5 | .
Cc1nn(CCC(=O)NNC(=S)Nc2ccc(F)cc2)c(C)c1Br | 51.8* | -5.5 | 9.9 | 16.4 | 27.7 | 108.0*
COc1ccccc1NS(=O)(=O)c1cc([N+](=O)[O-])ccc1N/N=C/c1c[nH]c2ccccc12 | 56.1* | -9.4 | 54.3* | 39.3 | 50.0* | 90.7*
COc1ccc(-c2cc3c(nn2)-c2ccccc2C3=O)cc1 | 40.1* | -10.0 | 50.6* | 18.8 | 16.8 | 142.9*
Cc1cc(C)nc(NS(=O)(=O)c2ccc(NC(=S)NC(=O)C3CCCC3)cc2)n1 | 42.9* | -3.7 | 3.3 | 11.3 | 8.3 | 24.3
N#C/C(=C\c1ccc(O)c(O)c1)C(=O)c1ccc(O)c(O)c1 | 42.7* | -7.3 | 3.0 | 26.7 | 53.5* | 57.0*
CNC[C@@H](Cc1ccccc1)NC[C@@H](CC1CCCCC1)NCCCc1ccccc1 | 32.5 | 8.8 | -26.7 | -3.5 | 41.5 | .
NC(=S)NNC(=S)Nc1ccccc1 | 41.4* | -4.4 | -6.9 | 7.0 | 4.7 | 52.8*
Cc1cc(Br)c(Cl)cc1NC(=O)CN1C(=O)C2C3CC(c4ccccc4)C(C3)C2C1=O (stereo not given) | 55.2* | -1.7 | 2.9 | -12.0 | -10.2 | -20.4
COc1cc(/C=C2/N=C(C3CCCCC3)OC2=O)cc(OC)c1OC | 41.7* | -1.3 | -15.9 | -0.2 | -9.7 | 22.8
CC(=O)Nc1ccc(NC(=O)C2(C)CC2(Cl)Cl)cc1 (stereo not given) | 91.4* | 0.5 | -2.4 | -3.9 | 6.7 | 33.3
Cc1ccc(N=C2C(=O)Nc3ccccc32)cc1 | 40.5* | -10.3 | 11.1 | 33.6 | 56.5* | 77.5*
Cc1ccc(C)c(NCC(=O)NNC(=S)Nc2ccccc2)c1 | 3.1 | -5.1 | -2.5 | -4.7 | 15.9 | .
